≈ marks a conversion by molar mass, not a printed value. Calls of active or inactive are those of the source. The rule behind the calls is not given here.
tested on: Fusarium graminearum; test: Fungicidal activity against Fusarium graminearum assessed as growth inhibition at 50 ug/ml at 23 degC after 3 days; format: functional; conditions: 72 h, read-out: GI
Procedure, shortened: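 Mycelial growth test in agar plates with 50 µg/mL final compound (from 500 µg/mL solution diluted into medium). A 4 mm plug from active mycelium fringe is placed centrally and incubated at 23 °C. Diameter is read after 3 days against a sterile water plus medium blank, in triplicate. Inhibition I = [(C − T)/C] × 100%.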

SMILES | inhibition of growth at 50 µg/mL [%]
Cn1nc(C(F)(F)F)c(/C=N/OCc2cnc(Cl)s2)c1Oc1ccc(Cl)cc1 | 36.3
Cn1nc(C(F)(F)F)c(/C=N/OCc2cnc(Cl)s2)c1Oc1ccc(F)cc1 | 29
Cc1nn(C)c(Oc2ccccc2)c1/C=N/OCc1ccc(C(=O)OC(C)(C)C)cc1 [FENPYROXYMATE] | 5.2
Cn1nc(C(F)(F)F)c(/C=N/OCc2cnc(Cl)s2)c1Oc1ccccc1 | 22.4
Cc1ccc(Oc2c(/C=N/OCc3cnc(Cl)s3)c(C(F)(F)F)nn2C)cc1C | 31.3
CC(C)(C)C(=O)C(Oc1ccc(Cl)cc1)n1cncn1 (configuration not stated) [TRIADIMEFON] | 72.6
Cc1ccccc1Oc1c(/C=N/OCc2cnc(Cl)s2)c(C(F)(F)F)nn1C | 21.2
Cc1cccc(Oc2c(/C=N/OCc3cnc(Cl)s3)c(C(F)(F)F)nn2C)c1 | 33.6
Cn1nc(C(F)(F)F)c(/C=N/OCc2cnc(Cl)s2)c1Sc1ccc(Cl)cc1 | 32.6

tested on: Cucumis sativus; test: Growth regulation of Cucumis sativus (cucumber) seeds assessed as rhizogenesis at 10 ug/ml at 24 degC after 3 days by cucumber cotyledon test; format: functional; conditions: not given
Procedure, shortened: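 Cucumber seeds (JINKE No. 4) were germinated in the dark at 24 °C for 3 days, and cotyledons of uniform size were selected. Sample in DMF (10 µg/mL) was sprayed onto filter paper and dried, then the paper was wetted with distilled water. Ten cotyledons were incubated in the dark at 24 °C for 3 days. Rhizogenesis was counted per 10 hypocotyls, in triplicate, with a distilled-water control and Student's t test.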

SMILES | Activity [%]
Cn1nc(C(F)(F)F)c(/C=N/OCc2cnc(Cl)s2)c1Oc1ccc(Cl)cc1 | -34.3
Cn1nc(C(F)(F)F)c(/C=N/OCc2cnc(Cl)s2)c1Oc1ccc(F)cc1 | 28.6
Cc1nn(C)c(Oc2ccccc2)c1/C=N/OCc1ccc(C(=O)OC(C)(C)C)cc1 [FENPYROXYMATE] | 10.6
Cn1nc(C(F)(F)F)c(/C=N/OCc2cnc(Cl)s2)c1Oc1ccccc1 | -12.5
Cc1ccc(Oc2c(/C=N/OCc3cnc(Cl)s3)c(C(F)(F)F)nn2C)cc1C | -23.8
CC(C)(C)C(=O)C(Oc1ccc(Cl)cc1)n1cncn1 (configuration not stated) [TRIADIMEFON] | 50.2
Cc1ccccc1Oc1c(/C=N/OCc2cnc(Cl)s2)c(C(F)(F)F)nn1C | -26.8
Cc1cccc(Oc2c(/C=N/OCc3cnc(Cl)s3)c(C(F)(F)F)nn2C)c1 | 22.7
Cn1nc(C(F)(F)F)c(/C=N/OCc2cnc(Cl)s2)c1Sc1ccc(Cl)cc1 | 34.7

tested on: Aphis medicaginis; test: Insecticidal activity against Aphis medicaginis in soybean tender shoots assessed as mortality treated for 5 secs measured after 48 hr; format: functional; conditions: not given

SMILES | LC50 [µg/mL]
O=[N+]([O-])/N=C1\NCCN1Cc1ccc(Cl)nc1 [IMIDACLOPRID] | 9.1 (≈ 35.6 µM)
Cn1nc(C(F)(F)F)c(/C=N/OCc2cnc(Cl)s2)c1Sc1ccc(Cl)cc1 | 26.2 (≈ 56.1 µM)

tested on: Botryosphaeria berengeriana; test: Fungicidal activity against Botryosphaeria berengeriana assessed as growth inhibition at 50 ug/ml at 23 degC after 3 days; format: functional; conditions: 72 h, read-out: GI
Procedure, shortened: (§1)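 Test solutions were made at 500 µg/mL and mixed 1:9 with agar medium to give 50 µg/mL plates. A 4 mm plug from the edge of actively growing mycelium was placed at the plate centre and incubated at 23 °C. Colony diameter was measured after 3 days against a sterile water plus medium blank, in triplicate. Inhibition = [(C − T)/C] × 100%.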

SMILES | inhibition of growth at 50 µg/mL [%]
Cn1nc(C(F)(F)F)c(/C=N/OCc2cnc(Cl)s2)c1Oc1ccc(Cl)cc1 | 32.1
Cn1nc(C(F)(F)F)c(/C=N/OCc2cnc(Cl)s2)c1Oc1ccc(F)cc1 | 24.2
Cc1nn(C)c(Oc2ccccc2)c1/C=N/OCc1ccc(C(=O)OC(C)(C)C)cc1 [FENPYROXYMATE] | 6.7
Cn1nc(C(F)(F)F)c(/C=N/OCc2cnc(Cl)s2)c1Oc1ccccc1 | 30.3
Cc1ccc(Oc2c(/C=N/OCc3cnc(Cl)s3)c(C(F)(F)F)nn2C)cc1C | 26.2
CC(C)(C)C(=O)C(Oc1ccc(Cl)cc1)n1cncn1 (configuration not stated) [TRIADIMEFON] | 86.7
Cc1ccccc1Oc1c(/C=N/OCc2cnc(Cl)s2)c(C(F)(F)F)nn1C | 35
Cc1cccc(Oc2c(/C=N/OCc3cnc(Cl)s3)c(C(F)(F)F)nn2C)c1 | 45.3
Cn1nc(C(F)(F)F)c(/C=N/OCc2cnc(Cl)s2)c1Sc1ccc(Cl)cc1 | 42.4

tested on: Tetranychus cinnabarinus; test: Insecticidal activity against Tetranychus cinnabarinus (carmine spider mite) in soybean tender shoots assessed as mortality at 0.2 mg/ml treated for 5 secs measured after 48 hr; format: functional; conditions: not given
Procedure, shortened: (§2)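 Insects held at 26 °C, 60% relative humidity, 14 h photoperiod. Acetone stock at 0.5 mg/mL is diluted with water containing TW-20. Soybean tender shoots bearing 60 insects are dipped for 5 s, drained, then kept under the same conditions. Mortality is scored after 48 h relative to untreated controls, in triplicate.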

SMILES | mortality | mortality at 200 µg/mL [%]
Cn1nc(C(F)(F)F)c(/C=N/OCc2cnc(Cl)s2)c1Oc1ccc(Cl)cc1 | inactive | 
Cn1nc(C(F)(F)F)c(/C=N/OCc2cnc(Cl)s2)c1Oc1ccc(F)cc1 |  | 13.4
Cc1nn(C)c(Oc2ccccc2)c1/C=N/OCc1ccc(C(=O)OC(C)(C)C)cc1 [FENPYROXYMATE] |  | 99.7
Cn1nc(C(F)(F)F)c(/C=N/OCc2cnc(Cl)s2)c1Oc1ccccc1 |  | 11.2
Cc1ccc(Oc2c(/C=N/OCc3cnc(Cl)s3)c(C(F)(F)F)nn2C)cc1C |  | 6.4
Cc1ccccc1Oc1c(/C=N/OCc2cnc(Cl)s2)c(C(F)(F)F)nn1C |  | 9.3
Cc1cccc(Oc2c(/C=N/OCc3cnc(Cl)s3)c(C(F)(F)F)nn2C)c1 |  | 2.3
Cn1nc(C(F)(F)F)c(/C=N/OCc2cnc(Cl)s2)c1Sc1ccc(Cl)cc1 |  | 11.3

tested on: Aphis medicaginis; test: Insecticidal activity against Aphis medicaginis in soybean tender shoots assessed as mortality at 0.2 mg/ml treated for 5 secs measured after 48 hr; format: functional; conditions: not given; procedure, shortened: as §2

SMILES | mortality at 200 µg/mL [%]
Cn1nc(C(F)(F)F)c(/C=N/OCc2cnc(Cl)s2)c1Oc1ccc(Cl)cc1 | 84.4
O=[N+]([O-])/N=C1\NCCN1Cc1ccc(Cl)nc1 [IMIDACLOPRID] | 92.1
Cn1nc(C(F)(F)F)c(/C=N/OCc2cnc(Cl)s2)c1Oc1ccc(F)cc1 | 75.3
Cc1nn(C)c(Oc2ccccc2)c1/C=N/OCc1ccc(C(=O)OC(C)(C)C)cc1 [FENPYROXYMATE] | 12.4
Cn1nc(C(F)(F)F)c(/C=N/OCc2cnc(Cl)s2)c1Oc1ccccc1 | 20.2
Cc1ccc(Oc2c(/C=N/OCc3cnc(Cl)s3)c(C(F)(F)F)nn2C)cc1C | 61.4
Cc1ccccc1Oc1c(/C=N/OCc2cnc(Cl)s2)c(C(F)(F)F)nn1C | 81.3
Cc1cccc(Oc2c(/C=N/OCc3cnc(Cl)s3)c(C(F)(F)F)nn2C)c1 | 82.4
Cn1nc(C(F)(F)F)c(/C=N/OCc2cnc(Cl)s2)c1Sc1ccc(Cl)cc1 | 80.4

tested on: Aphis medicaginis; test: Insecticidal activity against Aphis medicaginis in soybean tender shoots assessed as mortality at 0.5 mg/ml treated for 5 secs measured after 48 hr; format: functional; conditions: not given; procedure, shortened: as §2

SMILES | mortality at 500 µg/mL [%]
Cn1nc(C(F)(F)F)c(/C=N/OCc2cnc(Cl)s2)c1Oc1ccc(Cl)cc1 | 92.3
O=[N+]([O-])/N=C1\NCCN1Cc1ccc(Cl)nc1 [IMIDACLOPRID] | 94.7
Cn1nc(C(F)(F)F)c(/C=N/OCc2cnc(Cl)s2)c1Oc1ccc(F)cc1 | 90.2
Cc1nn(C)c(Oc2ccccc2)c1/C=N/OCc1ccc(C(=O)OC(C)(C)C)cc1 [FENPYROXYMATE] | 18.4
Cn1nc(C(F)(F)F)c(/C=N/OCc2cnc(Cl)s2)c1Oc1ccccc1 | 41.4
Cc1ccc(Oc2c(/C=N/OCc3cnc(Cl)s3)c(C(F)(F)F)nn2C)cc1C | 71.2
Cc1ccccc1Oc1c(/C=N/OCc2cnc(Cl)s2)c(C(F)(F)F)nn1C | 90.4
Cc1cccc(Oc2c(/C=N/OCc3cnc(Cl)s3)c(C(F)(F)F)nn2C)c1 | 93.1
Cn1nc(C(F)(F)F)c(/C=N/OCc2cnc(Cl)s2)c1Sc1ccc(Cl)cc1 | 91.4

tested on: Alternaria solani; test: Fungicidal activity against Alternaria solani assessed as growth inhibition at 50 ug/ml at 23 degC after 3 days; format: functional; conditions: not given; procedure, shortened: as §1

SMILES | growth inhibition (GI)
Cn1nc(C(F)(F)F)c(/C=N/OCc2cnc(Cl)s2)c1Oc1ccc(Cl)cc1 | inactive

same assay, conditions: 72 h, read-out: GI

SMILES | inhibition of growth at 50 µg/mL [%]
Cn1nc(C(F)(F)F)c(/C=N/OCc2cnc(Cl)s2)c1Oc1ccc(F)cc1 | 26.9
Cc1nn(C)c(Oc2ccccc2)c1/C=N/OCc1ccc(C(=O)OC(C)(C)C)cc1 [FENPYROXYMATE] | 8.3
Cn1nc(C(F)(F)F)c(/C=N/OCc2cnc(Cl)s2)c1Oc1ccccc1 | 65.6
Cc1ccc(Oc2c(/C=N/OCc3cnc(Cl)s3)c(C(F)(F)F)nn2C)cc1C | 53.2
CC(C)(C)C(=O)C(Oc1ccc(Cl)cc1)n1cncn1 (configuration not stated) [TRIADIMEFON] | 66.1
Cc1ccccc1Oc1c(/C=N/OCc2cnc(Cl)s2)c(C(F)(F)F)nn1C | 42.6
Cc1cccc(Oc2c(/C=N/OCc3cnc(Cl)s3)c(C(F)(F)F)nn2C)c1 | 28
Cn1nc(C(F)(F)F)c(/C=N/OCc2cnc(Cl)s2)c1Sc1ccc(Cl)cc1 | 28.8

tested on: Mycosphaerella arachidis; test: Fungicidal activity against Mycosphaerella arachidis assessed as growth inhibition at 50 ug/ml at 23 degC after 3 days; format: functional; conditions: 72 h, read-out: GI; procedure, shortened: as §1

SMILES | inhibition of growth at 50 µg/mL [%]
Cn1nc(C(F)(F)F)c(/C=N/OCc2cnc(Cl)s2)c1Oc1ccc(Cl)cc1 | 11.8
Cn1nc(C(F)(F)F)c(/C=N/OCc2cnc(Cl)s2)c1Oc1ccc(F)cc1 | 67.2
Cc1nn(C)c(Oc2ccccc2)c1/C=N/OCc1ccc(C(=O)OC(C)(C)C)cc1 [FENPYROXYMATE] | 12.5
Cn1nc(C(F)(F)F)c(/C=N/OCc2cnc(Cl)s2)c1Oc1ccccc1 | 8.7
Cc1ccc(Oc2c(/C=N/OCc3cnc(Cl)s3)c(C(F)(F)F)nn2C)cc1C | 32.9
CC(C)(C)C(=O)C(Oc1ccc(Cl)cc1)n1cncn1 (configuration not stated) [TRIADIMEFON] | 73.4
Cc1ccccc1Oc1c(/C=N/OCc2cnc(Cl)s2)c(C(F)(F)F)nn1C | 10
Cc1cccc(Oc2c(/C=N/OCc3cnc(Cl)s3)c(C(F)(F)F)nn2C)c1 | 11.8
Cn1nc(C(F)(F)F)c(/C=N/OCc2cnc(Cl)s2)c1Sc1ccc(Cl)cc1 | 25.8

tested on: Cladosporium cucumerinum; test: Fungicidal activity against Cladosporium cucumerinum assessed as growth inhibition at 50 ug/ml at 23 degC after 3 days; format: functional; conditions: 72 h, read-out: GI; procedure, shortened: as §1

SMILES | inhibition of growth at 50 µg/mL [%]
Cn1nc(C(F)(F)F)c(/C=N/OCc2cnc(Cl)s2)c1Oc1ccc(Cl)cc1 | 15.4
Cn1nc(C(F)(F)F)c(/C=N/OCc2cnc(Cl)s2)c1Oc1ccc(F)cc1 | 53.4
Cc1nn(C)c(Oc2ccccc2)c1/C=N/OCc1ccc(C(=O)OC(C)(C)C)cc1 [FENPYROXYMATE] | 14.5
Cn1nc(C(F)(F)F)c(/C=N/OCc2cnc(Cl)s2)c1Oc1ccccc1 | 21.6
Cc1ccc(Oc2c(/C=N/OCc3cnc(Cl)s3)c(C(F)(F)F)nn2C)cc1C | 8.9
CC(C)(C)C(=O)C(Oc1ccc(Cl)cc1)n1cncn1 (configuration not stated) [TRIADIMEFON] | 81.5
Cc1ccccc1Oc1c(/C=N/OCc2cnc(Cl)s2)c(C(F)(F)F)nn1C | 32.6
Cc1cccc(Oc2c(/C=N/OCc3cnc(Cl)s3)c(C(F)(F)F)nn2C)c1 | 31.3
Cn1nc(C(F)(F)F)c(/C=N/OCc2cnc(Cl)s2)c1Sc1ccc(Cl)cc1 | 18.9
